According to ChEMBL document CHEMBL4196093, “Small-Molecule Activator of UNC-51-Like Kinase 1 (ULK1) That Induces Cytoprotective Autophagy for Parkinson's Disease Treatment” (J Med Chem, 2018):

Key:
[1] = target: T1, Serine/threonine-protein kinase ULK1 (Homo sapiens) (UniProt O75385); test: Induction of human recombinant N-terminal GST tagged-ULK1 (1 to 649 residues) kinase activity expressed in baculovirus infected insect Sf9 cells at 100 nM using MBP as substrate after 60 mins by ADP-glo assay relative to (R)-2-(3-(3,5-Bis(trifluoromethyl)phenyl)thioureido)-N-(2,4-difluorophenyl)-2-phenylacetamide
T1 sequence (whole entry): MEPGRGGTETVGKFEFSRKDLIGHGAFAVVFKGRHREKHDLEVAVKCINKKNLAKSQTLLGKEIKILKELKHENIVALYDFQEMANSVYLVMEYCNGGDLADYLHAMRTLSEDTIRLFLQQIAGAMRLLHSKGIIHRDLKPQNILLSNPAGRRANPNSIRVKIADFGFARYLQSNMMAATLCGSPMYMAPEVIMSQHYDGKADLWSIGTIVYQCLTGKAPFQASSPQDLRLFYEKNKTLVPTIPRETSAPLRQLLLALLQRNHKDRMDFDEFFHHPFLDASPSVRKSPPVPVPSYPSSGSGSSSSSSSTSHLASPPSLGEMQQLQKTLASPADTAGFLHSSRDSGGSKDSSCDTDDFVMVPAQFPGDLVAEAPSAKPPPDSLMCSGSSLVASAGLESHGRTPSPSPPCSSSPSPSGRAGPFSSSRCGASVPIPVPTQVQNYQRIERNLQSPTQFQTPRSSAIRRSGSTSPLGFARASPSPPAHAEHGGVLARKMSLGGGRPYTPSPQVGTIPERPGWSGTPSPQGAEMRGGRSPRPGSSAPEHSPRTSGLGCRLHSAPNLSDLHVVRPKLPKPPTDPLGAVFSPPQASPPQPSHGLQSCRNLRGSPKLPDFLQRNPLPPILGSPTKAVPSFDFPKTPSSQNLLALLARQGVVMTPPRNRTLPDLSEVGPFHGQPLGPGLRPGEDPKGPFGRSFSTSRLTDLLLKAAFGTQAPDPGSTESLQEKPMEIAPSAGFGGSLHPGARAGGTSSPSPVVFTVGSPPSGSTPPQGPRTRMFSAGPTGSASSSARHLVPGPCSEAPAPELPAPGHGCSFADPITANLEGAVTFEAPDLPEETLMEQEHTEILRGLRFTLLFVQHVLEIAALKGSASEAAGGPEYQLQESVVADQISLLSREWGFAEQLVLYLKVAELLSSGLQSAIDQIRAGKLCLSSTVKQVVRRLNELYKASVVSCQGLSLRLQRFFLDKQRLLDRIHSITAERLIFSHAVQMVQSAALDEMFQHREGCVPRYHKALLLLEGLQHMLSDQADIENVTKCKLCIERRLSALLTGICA
Method in brief: (§1)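 Recombinant human ULK1 (10 ng) with MBP (0.1 µg/µl)/10 µM ATP and compound at 100 nM in 40 mM Tris pH 7.5, 20 mM MgCl2, 50 µM DTT, 0.1 mg/ml BSA. Incubated 60 min at room temperature; ADP-Glo luminescence read. Three independent experiments, mean ± SEM.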

[2] = target: T2, Serine/threonine-protein kinase ULK1 (Homo sapiens, UniProt O75385); test: Induction of human recombinant N-terminal GST tagged-ULK1 (1 to 649 residues) kinase activity expressed in baculovirus infected insect Sf9 cells using MBP as substrate after 60 mins by ADP-glo assay
T2 sequence (O75385 whole entry): T1 sequence (whole entry)
Method in brief: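 ULK1 (10 ng) incubated with MBP (0.1 µg/µl)/10 µM ATP and a compound concentration series in Tris pH 7.5/MgCl2/DTT/BSA buffer for 60 min at room temperature. ADP-Glo luminescence read. EC50 derived from the curve; Emax normalized to maximal response of the reference activator.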

[3] = target: T1, Serine/threonine-protein kinase ULK1 (Homo sapiens); test: Induction of human recombinant N-terminal GST tagged-ULK1 (1 to 649 residues) kinase activity expressed in baculovirus infected insect Sf9 cells at 100 nM using MBP as substrate after 60 mins by ADP-glo assay relative to control; method in brief: as §1
[4] = target: T1, Serine/threonine-protein kinase ULK1 (Homo sapiens); test: Induction of ULK1-mediated autophagy in human SH-SY5Y cells at 1 uM after 6 hrs by MDC-staining based flow cytometric analysis relative to control; type: cell-based
Method in brief: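 Autophagy scored as percentage of MDC-positive SH-SY5Y cells by flow cytometry after 1 µM compound; mean ± SEM.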

fold change (FC) [1]	EC50 [2]	Activity [3]	Activity [4]	SMILES
0.692	54.8 nM	197%	14.7%	CN1CCN(CC(OC(=O)c2ccc3c(c2)OCO3)c2ccccc2)CC1 (stereo not drawn)
0.742	40.8 nM	202%	30.1%	O=C(Nc1ccc(F)cc1F)[C@H](NCCc1ccc(F)cc1)c1ccccc1
–	–	148%	24.3%	COc1ccc(CCNC(=O)N[C@@H](C(=O)Nc2ccc(C)cc2)c2ccccc2)cc1OC
–	–	152%	11.8%	COc1ccc(N2CCN(CC(OC(=O)c3ccccc3F)c3ccccc3)CC2)cc1 (stereo not drawn)
0.324	263 nM	–	–	Clc1ccc(CO[C@@H](Cn2ccnc2)c2ccc(Cl)cc2Cl)cc1
–	–	178%	32.9%	C[C@@H](NC(=O)[C@H](NC(=S)Nc1cc(C(F)(F)F)cc(C(F)(F)F)c1)c1ccccc1)c1ccccc1
–	–	157%	28.6%	COc1ccc(NC(=O)N[C@@H](C(=O)Nc2cccc(Br)c2)c2ccccc2)cc1
–	–	205%	43.1%	Cc1ccccc1NC(=O)[C@H](NC(=S)Nc1cc(C(F)(F)F)cc(C(F)(F)F)c1)c1ccccc1
–	–	164%	24.5%	Cc1ccccc1NC(=O)[C@H](NCCc1ccc(F)cc1)c1ccccc1
–	–	139%	6.22%	COc1ccc(CC(=O)OC(CN2CCN(C)CC2)c2ccccc2)cc1OC (stereo not drawn)
–	–	155%	11.2%	COc1ccc(C(=O)OC(CN2CCN(c3ccc(OC)cc3)CC2)c2ccccc2)cc1 (stereo not drawn)
–	–	140%	16.2%	COc1cccc(CCN[C@@H](C(=O)Nc2ccccc2C)c2ccccc2)c1
–	–	209%	38.3%	C[C@@H](NC(=O)[C@H](NC(=O)Nc1ccc(C(F)(F)F)cc1)c1ccccc1)c1ccccc1
–	–	144%	16.2%	Cc1cccc(C)c1NC(=O)N[C@@H](C(=O)N[C@H](C)c1ccccc1)c1ccccc1
–	–	161%	26.3%	O=C(Nc1ccccc1Cl)N[C@@H](C(=O)Nc1cccc(Br)c1)c1ccccc1
–	–	156%	9.59%	CN1CCN(CC(OC(=O)c2ccccc2)c2ccccc2)CC1 (stereo not drawn)
–	–	153%	30.9%	COc1ccc(NC(=O)N[C@@H](C(=O)N[C@H](C)c2cc(F)ccc2F)c2ccccc2)cc1
–	–	141%	21.1%	COc1ccc(NC(=O)[C@H](NC(=O)NCCc2ccc(OC)c(OC)c2)c2ccccc2)cc1
–	–	150%	24.6%	O=C(Nc1cccc2ccccc12)N[C@@H](C(=O)Nc1cccc(Br)c1)c1ccccc1
–	–	147%	24.9%	Cc1cccc(C)c1NC(=O)N[C@@H](C(=O)Nc1cc(F)ccc1F)c1ccccc1
–	–	142%	7.41%	CN1CCN(CC(OC(=O)c2ccc(-c3ccccc3)cc2)c2ccccc2)CC1 (stereo not drawn)
–	–	148%	20.6%	COc1cccc(CCN[C@@H](C(=O)Nc2ccc(F)cc2F)c2ccccc2)c1
